Compounds with a hit are over-represented: about 9.6% of the library has one in this group of screens.
L major viab: inhibitors of Leishmania major promastigote growth; 200,000 compounds, 9% hits; Leishmania major promastigotes, resazurin fluorescence viability; AID 1063; inhibition, % at 10 µM; in the data active = inhibition above about 50%;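 also: promastigotes grown with compound for 44 hours at 28 °C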
HCT116 PTEN-null: PTEN-deleted cell growth suppression; 140,000 compounds, 1.2% hits; viability, % at 10 µM; HCT116 PTEN-null viability, CellTiter-Glo, 60 h; hits give low values;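 active = viability at or below a set limit, 4 SD under the median of all tested compounds, cut at about 3.7% in these data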;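 also: PTEN knockout HCT116 line with beta catenin targeted HCT116 as companion control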
PMI act: increases human mannose-6-phosphate isomerase activity. P34949. activation factor at 20 µM. 190,000 compounds, 0.005% hits. purified human PMI, coupled resazurin fluorescence, 20 min; hits give high values; 1 = vehicle control, 0 substrate-free wells;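 active = activation factor of 2 or more at 20 µM, relative to plate controls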
Target sequence (P34949 whole entry, looked up): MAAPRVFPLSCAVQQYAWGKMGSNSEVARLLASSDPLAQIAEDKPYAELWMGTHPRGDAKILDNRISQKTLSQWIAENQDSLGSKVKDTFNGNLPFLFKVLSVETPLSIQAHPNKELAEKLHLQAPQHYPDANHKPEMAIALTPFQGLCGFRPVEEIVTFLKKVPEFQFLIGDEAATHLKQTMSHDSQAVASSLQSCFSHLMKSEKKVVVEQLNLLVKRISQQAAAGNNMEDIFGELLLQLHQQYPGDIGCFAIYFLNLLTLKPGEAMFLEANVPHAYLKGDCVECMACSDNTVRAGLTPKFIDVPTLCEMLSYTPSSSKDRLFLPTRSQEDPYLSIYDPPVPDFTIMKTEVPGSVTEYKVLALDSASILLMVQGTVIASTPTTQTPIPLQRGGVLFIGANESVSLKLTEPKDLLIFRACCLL
bCat KO growth: beta-catenin-lacking colon tumor cell growth suppression. HCT116 beta-catenin knockout viability, CellTiter-Glo, 60 h; hits give low values. viability, % at 10 µM. 140,000 compounds, 1.5% hits;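 active = viability at or under a set limit, the compound median less 4 SD, cut at about 6% in these data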
PMI act satM6P: increases human PMI activity with near-saturating mannose 6-phosphate; coupled PMI enzyme assay, resazurin fluorescence, 20 min; hits give high values; 1 = untreated enzyme, 0 = substrate-free blank; activation factor at 20 µM; 190,000 compounds, 0.34% hits;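 active = activation factor of 2 or more at 20 µM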
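Test system – human PMI in coupled enzyme assay · Timing – 20 min incubation at room temperature · Detection – Diaphorase-driven resazurin-to-resorufin fluorescence, excitation 544, emission 590 nm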
Large screens that a line does not name were inactive.

N#Cc1cc([N+](=O)[O-])ccc1NCCN1CCOCC1	none (no result: HCT116 PTEN-null, bCat KO growth)
CCN(CC)S(=O)(=O)c1ccc(N2CCOCC2)c(NC(=O)c2ccc(C#N)cc2)c1	none (no result: HCT116 PTEN-null, bCat KO growth)
O=C1CSC(c2ccccn2)N1c1ccc(F)cc1F (stereo unspecified)	none (no result: HCT116 PTEN-null, bCat KO growth)
Cc1ccc(N(CC(=O)NN=C2CCN(C)CC2)S(=O)(=O)c2ccccc2)c(C)c1	L major viab 60
O=C(Nc1ccc(O)cc1)c1cccc(Oc2ccc([N+](=O)[O-])cc2)c1	none (no result: HCT116 PTEN-null, PMI act, bCat KO growth, PMI act satM6P)
CCOC(=O)C1=NN(C(C)=O)C2(CC(=O)N(c3cccc(C)c3)C2=O)C1 (stereo unspecified)	none
COCCNCc1ccc(Cl)cc1Cl	none (no result: HCT116 PTEN-null, bCat KO growth)
CCOc1ccc(NC(=O)CCCN2C(=S)NC(C)(C)CC2C)cc1 (stereo unspecified)	L major viab 59.1
COc1ccccc1Nc1nc(-c2sc(NC(=O)c3ccc([N+](=O)[O-])cc3)nc2C)cs1	none
Cc1nc2oc3ccc(F)cc3c(=O)c2cc1C(=O)NC(C)(C)C	none (no result: HCT116 PTEN-null, bCat KO growth)
O=[N+]([O-])c1ccc(O)c(/C=N/Nc2ccc(Cl)nn2)c1	L major viab 100.0
Cc1ccc(NC(=O)CC(=O)NCCN2CCOCC2)cc1	none
O=C(N/C(=C\c1ccc(Br)cc1)C(=O)N1CCCC1)c1ccccc1F	none (no result: HCT116 PTEN-null, bCat KO growth)
CCC(C)Nc1nc(-c2cccc(OC)c2O)nc2ccccc12 (stereo unspecified)	L major viab 59, HCT116 PTEN-null 2.1, bCat KO growth 2.5
O=C(CN1CCC(N2CCCCC2)CC1)N1CCCc2ccccc21	L major viab 63.5
O=c1c(Cl)c(N2CCN(c3ccc(F)cc3)CC2)cnn1C12CC3CC(CC(C3)C1)C2	L major viab 62
CN1CCN(c2ncnc3c2cnn3-c2ccc(Cl)cc2)CC1	L major viab 88.2
Cc1cc(C)c(OCC(=O)Nc2nc(-c3ccccn3)cs2)c(C)c1	L major viab 86.6 (no result: HCT116 PTEN-null, bCat KO growth)
CC(=O)NC(CC(=O)Nc1cccc(S(=O)(=O)N2CCCCC2)c1)c1ccccc1 (stereo unspecified)	none
CN1CCN(c2ccc(Cl)cc2NC(=O)CCN2C(=O)c3ccccc3C2=O)CC1	L major viab 76.7 (no result: HCT116 PTEN-null, bCat KO growth)
Cc1ccc(S(=O)(=O)c2c(COC(=O)c3ccc(Cl)cc3)c(-c3ccccc3)nn2C)cc1	none
COc1ccc(/C=C(/C#N)C(=O)Nc2ccccc2C)cc1C(=O)O	L major viab 59.1
O=C(Nc1nc(-c2ccccn2)cs1)c1ccco1	L major viab 100 (no result: HCT116 PTEN-null, bCat KO growth)
COc1ccc(N=Cc2cc3c(cc2O)OC(N)=C(C#N)C3c2ccccc2)cc1 (stereo unspecified)	none
O=C(Cn1ccc(C(F)(F)F)n1)N=Nc1c(O)[nH]c2ccc(Br)cc12	none (no result: HCT116 PTEN-null, bCat KO growth)
CCOC(=O)c1c(NC(=O)C(=O)N/N=C/c2ccccc2OC)sc2c1CCCCC2	none
Clc1ccc(CSCCc2ccncc2)cc1	none
Cc1cc(C)c2c(N)c(C(=O)c3cccc(Cl)c3)sc2n1	L major viab 100.2
CNC(=O)CC(C(=O)O)c1ccc(OCC(C)C)cc1 (stereo unspecified)	none
CC1CN(C2CCN(C(=O)c3cccc(Cl)c3)CC2)CC(C)O1 (stereo unspecified)	L major viab 91.0
CCCCCCCn1c(C)nnc1-c1cnn(C)c1N	none (no result: HCT116 PTEN-null, bCat KO growth)
FC(F)(F)C(Oc1nc(NC2CCCCC2)nc(N2CCOCC2)n1)C(F)(F)F	L major viab 81
COc1ccc(-c2cc(C(=O)N3CCOCC3)c3cc(C)ccc3n2)cc1	L major viab 65
CC(=O)c1cccc(NC(=O)N2CCCC2C(=O)NC2CCCCC2)c1 (stereo unspecified)	none
Oc1ccc(C2C(c3ccccc3)=NN=C(c3ccc(Cl)cc3)N2O)c(O)c1 (stereo unspecified)	none
Cc1ccc(C)c(-c2cc(C(=O)NCc3cccs3)c3ccccc3n2)c1	none
Cc1ccc(C)c(NC(=S)NC(NC(=O)Cc2cccc3ccccc23)C(Cl)(Cl)Cl)c1 (stereo unspecified)	HCT116 PTEN-null 2.6
CC(=C1C(=O)c2ccccc2C1=O)N1CCc2ccccc2C1	L major viab 92.4
CC(C)=CCC/C(C)=C/C=N/NC(=O)c1ccc([N+](=O)[O-])cc1	none
Nc1cc(=O)[nH]c(SCc2nc3ccccc3n2Cc2ccccc2)n1	none
CCc1cccc2c1NC(=O)C21N2CCCC2C(C(=O)c2ccc3ccccc3c2)C12C(=O)Nc1ccccc12 (stereo unspecified)	L major viab 82
O=C(CNC(=O)c1ccccc1Br)N/N=C/c1ccccc1O	none (no result: HCT116 PTEN-null, bCat KO growth)
CCNC(=S)NNC(=O)c1cc(-c2cccc(OCC)c2)nc2ccccc12	none
